What was measured:
Coagulation factor X = Coagulation factor X (Homo sapiens, UniProt P00742); test: Inhibition of human factor 10a using N-Z-D-Arg-Gly-Arg-pNA, S-2765 chromogenic substrate
Plasma [1] = test: Anticoagulant activity in citrated rabbit plasma assessed as drug concentration required to double plasma clotting time preincubated for 10 mins at 37 degC by coagulometry; assay type: functional, Oryctolagus cuniculus
Outline: (§1)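 Test compound or DMSO added to citrated rabbit plasma (3.8% sodium citrate, 10:90 v/v) and preincubated 10 min at 37 °C. PT and aPTT clotting times measured on a coagulometer with commercial kits. Activity expressed as the concentration needed to double plasma clotting time (CT2, μM).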

Plasma [2] = test: Anticoagulant activity in citrated rabbit plasma assessed as activated partial thromboplastin time preincubated for 10 mins at 37 degC by coagulometry; assay type: functional, Oryctolagus cuniculus; outline: as §1
[3] = Cmax in Sprague-Dawley rat at 10 mg/kg, po; assay type: ADME, organism-based; design: dose 10 mg/kg, route oral; settings: in vivo
Outline: (§2)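 Male Sprague-Dawley rats, 200−220 g, four per group. Vehicle was 5% DMSO + 5% Tween-80 in 90% saline. The reference drug was given in 10% DMSO + 10% Tween-80 + 80% PEG400 (40% solution in saline). Serial retrobulbar vein samples were quantified by LC-MS. Parameters came from noncompartmental analysis of mean plasma concentrations.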

[4] = Tmax in Sprague-Dawley rat at 10 mg/kg, po; assay type: ADME, organism-based; design: dose 10 mg/kg, route oral; settings: in vivo; outline: as §2
[5] = Elimination half life in Sprague-Dawley rat at 10 mg/kg, po; assay type: ADME, organism-based; design: dose 10 mg/kg, route oral; settings: in vivo, read-out: beta t1/2 (converted); outline: as §2
[6] = Elimination half life in Sprague-Dawley rat at 3 mg/kg, iv; assay type: ADME, organism-based; design: dose 3 mg/kg, route intravenous; settings: in vivo, read-out: beta t1/2 (converted); outline: as §2
[7] = AUC (0 to infinity) in Sprague-Dawley rat at 10 mg/kg, po; assay type: ADME, organism-based; design: time infinity, dose 10 mg/kg, route oral; settings: plasma; outline: as §2
[8] = AUC (0 to infinity) in Sprague-Dawley rat at 3 mg/kg, iv; assay type: ADME, organism-based; design: time infinity, dose 3 mg/kg, route intravenous; settings: plasma; outline: as §2
[9] = Plasma clearance in Sprague-Dawley rat at 3 mg/kg, iv; assay type: ADME, organism-based; design: dose 3 mg/kg, route intravenous; outline: as §2
[10] = Volume of distribution at steady state in Sprague-Dawley rat at 3 mg/kg, iv; assay type: ADME, organism-based; design: dose 3 mg/kg, route intravenous; settings: in vivo, read-out: Vdss; outline: as §2
[11] = Oral bioavailability in Sprague-Dawley rat at 10 mg/kg; assay type: ADME, organism-based; settings: in vivo; outline: as §2
Prothrombin = Prothrombin (Homo sapiens, UniProt P00734); test: Inhibition of human factor 2a using L-pyro-Glu-Pro-ArgpNA, S-2366 chromogenic substrate
Outline: (§3)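 Human enzyme and inhibitor were premixed and preincubated, then the chromogenic substrate was added. Substrate levels: 300 μM S-2765 (FXa, trypsin); 200 μM S-2366 (FIIa); 2 mM S-2366 (FVIIa, FXIa). pNA release was monitored continuously at 405 nm for 20 min at 37 °C. IC50 was obtained by nonlinear regression.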

Coagulation factor VII = target: T1, Coagulation factor VII (Homo sapiens, UniProt P08709); test: Inhibition of human factor 7a using S-2366 chromogenic substrate; outline: as §3
T1 sequence (P08709 whole entry): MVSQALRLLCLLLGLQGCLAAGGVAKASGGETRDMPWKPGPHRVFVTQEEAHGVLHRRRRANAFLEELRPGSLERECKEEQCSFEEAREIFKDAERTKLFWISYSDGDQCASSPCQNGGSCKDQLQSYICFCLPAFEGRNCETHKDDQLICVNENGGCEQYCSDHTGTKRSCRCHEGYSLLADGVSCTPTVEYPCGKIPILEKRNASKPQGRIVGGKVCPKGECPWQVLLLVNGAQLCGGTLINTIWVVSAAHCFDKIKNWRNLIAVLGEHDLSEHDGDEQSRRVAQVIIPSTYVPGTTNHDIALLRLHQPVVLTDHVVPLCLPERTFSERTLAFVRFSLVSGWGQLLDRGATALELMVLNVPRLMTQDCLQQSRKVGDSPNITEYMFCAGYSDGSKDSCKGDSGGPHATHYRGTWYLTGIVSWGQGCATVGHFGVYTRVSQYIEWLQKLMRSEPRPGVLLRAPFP

Coagulation factor IX = Coagulation factor IX (Homo sapiens, UniProt P00740); test: Inhibition of human factor 9a using CH3SO2-(D)CHG Gly-Arg-pNA, Biophen-CS51 chromogenic substrate
Trypsin = Trypsin (Homo sapiens, UniProt P07477+P07478+P35030); test: Inhibition of human trypsin using N-Z-D-Arg-Gly-Arg-pNA, S-2765 chromogenic substrate; assay type: protein assay; outline: as §3
Coagulation factor XI = Coagulation factor XI (Homo sapiens, UniProt P03951); test: Inhibition of human factor 11a using S-2366 chromogenic substrate; outline: as §3
Sequence of Coagulation factor XI (P03951 19-387 limits assumed): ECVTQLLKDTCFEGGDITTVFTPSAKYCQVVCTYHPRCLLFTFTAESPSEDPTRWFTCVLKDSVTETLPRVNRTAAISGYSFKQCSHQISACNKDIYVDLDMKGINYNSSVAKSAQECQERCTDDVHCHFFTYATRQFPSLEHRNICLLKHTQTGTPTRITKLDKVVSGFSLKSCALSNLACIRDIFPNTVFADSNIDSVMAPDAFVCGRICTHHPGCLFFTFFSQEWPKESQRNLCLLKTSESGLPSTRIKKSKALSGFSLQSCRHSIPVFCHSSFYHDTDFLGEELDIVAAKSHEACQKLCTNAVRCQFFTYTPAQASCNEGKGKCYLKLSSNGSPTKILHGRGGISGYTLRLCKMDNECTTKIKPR
Sequence of Coagulation factor XI (P03951 388-625 limits assumed): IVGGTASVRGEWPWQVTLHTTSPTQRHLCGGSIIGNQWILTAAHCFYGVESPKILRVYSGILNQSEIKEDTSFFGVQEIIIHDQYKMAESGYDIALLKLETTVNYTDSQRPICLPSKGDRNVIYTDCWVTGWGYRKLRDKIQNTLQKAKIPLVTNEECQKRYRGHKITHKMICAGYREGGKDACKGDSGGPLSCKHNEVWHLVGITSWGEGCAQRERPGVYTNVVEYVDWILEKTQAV

Sequence of Coagulation factor X (P00742 41-179 limits assumed): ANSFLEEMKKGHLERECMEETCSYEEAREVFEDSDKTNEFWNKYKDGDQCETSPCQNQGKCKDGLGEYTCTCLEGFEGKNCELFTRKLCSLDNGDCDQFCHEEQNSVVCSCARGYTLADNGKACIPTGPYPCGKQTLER
Sequence of Coagulation factor X (P00742 235-488 limits assumed): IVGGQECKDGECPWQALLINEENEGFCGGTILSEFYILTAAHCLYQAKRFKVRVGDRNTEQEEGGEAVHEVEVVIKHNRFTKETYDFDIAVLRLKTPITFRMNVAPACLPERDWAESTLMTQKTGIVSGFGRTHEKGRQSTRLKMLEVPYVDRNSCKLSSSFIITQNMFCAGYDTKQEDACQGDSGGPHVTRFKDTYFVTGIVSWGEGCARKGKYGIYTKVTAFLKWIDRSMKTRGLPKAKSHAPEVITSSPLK
Sequence of Coagulation factor IX (P00740 47-191 limits assumed): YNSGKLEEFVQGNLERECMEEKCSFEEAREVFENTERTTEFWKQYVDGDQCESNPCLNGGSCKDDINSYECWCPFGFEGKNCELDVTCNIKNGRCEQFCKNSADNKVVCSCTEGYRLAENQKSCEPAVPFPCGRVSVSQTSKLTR
Sequence of Coagulation factor IX (P00740 227-461 limits assumed): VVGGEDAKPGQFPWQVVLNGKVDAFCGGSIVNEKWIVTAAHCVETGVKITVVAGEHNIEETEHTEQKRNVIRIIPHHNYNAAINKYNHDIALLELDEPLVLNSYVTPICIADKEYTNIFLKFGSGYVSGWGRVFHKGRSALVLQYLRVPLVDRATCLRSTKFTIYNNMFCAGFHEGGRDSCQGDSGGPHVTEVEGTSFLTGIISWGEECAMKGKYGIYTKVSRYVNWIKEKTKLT

Row | SMILES | IC50 (Coagulation factor X) [nM] | also measured
1 | O=C(NC[C@@H]1OC(=O)N2c3ccc(N4CCOCC4=O)cc3OC[C@@H]12)c1sc2cc(Cl)ccc2c1Cl | > 100000 | 
2 | O=C(NC[C@@H]1OC(=O)N2c3ccc(N4CCOCC4=O)cc3OC[C@@H]12)c1cc(Cl)c(Cl)s1 | 8080 | 
3 | NS(=O)(=O)c1ccccc1-c1ccc2c(c1)OC[C@H]1[C@H](CNC(=O)c3ccc(Cl)s3)OC(=O)N21 | 60.6 | Activity (Plasma [1]): 4.58 µM; 2aPTT (Plasma [2]): 4.86 µM; Cmax [3]: 3630 ng/mL; Tmax [4]: 1 h; half-life [5]: 1.65 h; half-life [6]: 1.38 h; AUC(0-inf) [7]: 12300 ng·h/mL; AUC(0-inf) [8]: 12200 ng·h/mL; clearance [9]: 4.22 mL/min/kg; Vd [10]: 0.35 L/kg; bioavailability [11]: 29%
4 | CC(C)(C)OC(=O)N1C[C@H]2[C@H](CNC(=O)c3ccc(Cl)s3)OC(=O)N2c2ccc(N3CCCCC3=O)cc21 | 8180 | 
5 | O=C(NC[C@@H]1OC(=O)N2c3ccc(N4CCC5(CC4=O)OCCO5)cc3OC[C@@H]12)c1ccc(Cl)s1 | 2510 | 
6 | O=C(NC[C@@H]1OC(=O)N2c3ccc(N4CCOCC4=O)cc3SC[C@@H]12)c1ccc(Cl)s1 | 2.51 | IC50 (Prothrombin): > 100000 nM; IC50 (Coagulation factor VII): > 100000 nM; IC50 (Coagulation factor IX): > 100000 nM; IC50 (Trypsin): > 100000 nM; IC50 (Coagulation factor XI): > 100000 nM; Activity (Plasma [1]): 0.58 µM; 2aPTT (Plasma [2]): 0.33 µM; Cmax [3]: 167 ng/mL; Tmax [4]: 4 h; half-life [5]: 3.15 h; half-life [6]: 0.89 h; AUC(0-inf) [7]: 1480 ng·h/mL; AUC(0-inf) [8]: 5700 ng·h/mL; clearance [9]: 8.82 mL/min/kg; Vd [10]: 0.574 L/kg; bioavailability [11]: 7.4%
7 | O=C(NC[C@@H]1OC(=O)N2c3ccc(N4CCOCC4=O)cc3OC[C@@H]12)C(Cl)Cl | 52700 | 
8 | O=C(NC[C@@H]1OC(=O)N2c3ccc(N4CCOCC4=O)cc3OC[C@@H]12)c1cnc(Cl)s1 | 7060 | 
9 | O=C(NC[C@@H]1OC(=O)N2c3ccc(N4CCOCC4=O)cc3OC[C@@H]12)c1cc2cccc(Cl)c2s1 | > 100000 | 
10 | O=C(NC[C@@H]1OC(=O)N2c3ccc(N4CCOCC4=O)cc3OC[C@@H]12)c1cc2cc(Cl)ccc2s1 | 25900 | 
11 | O=C(Nc1ccc(Cl)cn1)[C@@H]1OC(=O)N2c3ccc(N4CCOCC4=O)cc3OC[C@@H]12 | > 100000 | 
12 | CCN1CCN(c2ccc3c(c2)OC[C@H]2[C@H](CNC(=O)c4ccc(Cl)s4)OC(=O)N32)C(=O)C1 | 15800 | 
13 | CS(=O)(=O)N1CCN(c2ccc3c(c2)OC[C@H]2[C@H](CNC(=O)c4ccc(Cl)s4)OC(=O)N32)C(=O)C1 | 4180 | 
14 | O=C(NC[C@@H]1OC(=O)N2c3ccc(N4CCN(S(=O)(=O)c5ccccc5)CC4=O)cc3OC[C@@H]12)c1ccc(Cl)s1 | 5530 | 
15 | O=C(NC[C@@H]1OC(=O)N2c3ccc(N4CCOCC4=O)cc3OC[C@@H]12)c1cc2c(Cl)cccc2s1 | > 100000 | 
16 | O=C(NC[C@@H]1OC(=O)N2c3ccc(N4CCOCC4=O)cc3OC[C@@H]12)c1cc2ccc(Cl)cc2s1 | 1750 | 
17 | O=C(Nc1ccc(Cl)s1)[C@@H]1OC(=O)N2c3ccc(N4CCOCC4=O)cc3OC[C@@H]12 | > 100000 | 
18 | COc1ccc(C(=O)NC[C@@H]2OC(=O)N3c4ccc(N5CCOCC5=O)cc4OC[C@@H]23)cc1 | 4780 | 
19 | O=C(NC[C@@H]1OC(=O)N2c3ccc(N4CCOCC4=O)cc3OC[C@@H]12)c1ccc(Cl)cc1 | 160 | Activity (Plasma [1]): 1.06 µM; 2aPTT (Plasma [2]): 0.93 µM
20 | O=C(NC[C@@H]1OC(=O)N2c3ccc(N4CCCCC4=O)cc3SC[C@@H]12)c1ccc(Cl)s1 | 4.89 | Activity (Plasma [1]): 0.64 µM; 2aPTT (Plasma [2]): 0.62 µM
21 | O=C(NC[C@@H]1OC(=O)N2c3ccc(N4CCN(Cc5ccccc5)CC4=O)cc3OC[C@@H]12)c1ccc(Cl)s1 | 11400 | 
22 | O=C(CSCCCl)NC[C@@H]1OC(=O)N2c3ccc(N4CCOCC4=O)cc3OC[C@@H]12 | > 100000 | 
23 | CO[C@H]1CCN(c2ccc3c(c2)OC[C@H]2[C@H](CNC(=O)c4ccc(Cl)s4)OC(=O)N32)C(=O)C1 | 1860 | 
24 | O=C(NC[C@@H]1OC(=O)N2c3ccc(N4CCOCC4=O)cc3S(=O)(=O)C[C@@H]12)c1ccc(Cl)s1 | 17.4 | Activity (Plasma [1]): 0.47 µM; 2aPTT (Plasma [2]): 0.76 µM; Cmax [3]: 917 ng/mL; Tmax [4]: 0.38 h; half-life [5]: 2.14 h; half-life [6]: 0.54 h; AUC(0-inf) [7]: 1540 ng·h/mL; AUC(0-inf) [8]: 6120 ng·h/mL; clearance [9]: 8.22 mL/min/kg; Vd [10]: 0.154 L/kg; bioavailability [11]: 7.3%
25 | CN1CCN(c2ccc3c(c2)OC[C@H]2[C@H](CNC(=O)c4ccc(Cl)s4)OC(=O)N32)C(=O)C1 | 2210 | 

The remaining compounds from weak to strong by IC50 (Coagulation factor X), led by results:

Row | IC50 (Coagulation factor X) [nM] | SMILES | also measured
26 | 1610 | CS(=O)(=O)c1ccccc1-c1ccc2c(c1)SC[C@H]1[C@H](CNC(=O)c3ccc(Cl)cc3)OC(=O)N21 | 
27 | 1220 | O=C(NC[C@@H]1OC(=O)N2c3ccc(N4CC[C@H](O)CC4=O)cc3OC[C@@H]12)c1ccc(Cl)s1 | 
28 | 1210 | O=C(NC[C@@H]1OC(=O)N2c3ccc(N4CCOCC4=O)cc3OC[C@@H]12)C(=O)Nc1ccc(Cl)cn1 | 
29 | 730 | O=C(NC[C@@H]1OC(=O)N2c3ccc(N4CCOC4=O)cc3OC[C@@H]12)c1ccc(Cl)s1 | 
30 | 710 | O=C(NC[C@@H]1OC(=O)N2c3ccc(N4CCOCC4=O)cc3OC[C@@H]12)c1ccc(Cl)cn1 | 
31 | 590 | CO[C@@H]1CCN(c2ccc3c(c2)OC[C@H]2[C@H](CNC(=O)c4ccc(Cl)s4)OC(=O)N32)C(=O)C1 | 
32 | 560 | O=C(NC[C@@H]1OC(=O)N2c3ccc(N4CCOCC4=O)cc3OC[C@@H]12)C(=O)Nc1ccc(Cl)s1 | 
33 | 310 | O=C(NC[C@@H]1OC(=O)N2c3ccc(N4CCOCC4=O)cc3OC[C@@H]12)C(=O)Nc1ccc(Cl)cc1 | 
34 | 190 | O=C(NC[C@@H]1OC(=O)N2c3ccc(N4CCNCC4=O)cc3OC[C@@H]12)c1ccc(Cl)s1 | 
35 | 130 | O=C(NC[C@@H]1OC(=O)N2c3ccc(N4CC[C@@H](O)CC4=O)cc3OC[C@@H]12)c1ccc(Cl)s1 | 
36 | 88.5 | O=C(NC[C@@H]1OC(=O)N2c3ccc(N4CCOCC4=O)cc3OC[C@@H]12)Nc1ccc(Cl)s1 | 
37 | 87.2 | CC(=O)N(C)c1ccc2c(c1)OC[C@H]1[C@H](CNC(=O)c3ccc(Cl)s3)OC(=O)N21 | 
38 | 74.8 | CC(=O)N1CCN(c2ccc3c(c2)OC[C@H]2[C@H](CNC(=O)c4ccc(Cl)s4)OC(=O)N32)C(=O)C1 | 
39 | 64 | O=C(NC[C@@H]1OC(=O)N2c3ccc(N4CCOCC4=O)cc3[S+]([O-])C[C@@H]12)c1ccc(Cl)s1 (stereo not given in full) | 
40 | 57.8 | O=C(NC[C@@H]1OC(=O)N2c3ccc(N4CCOCC4=O)cc3OC[C@H]12)c1ccc(Cl)s1 | 
41 | 50.5 | O=C(NC[C@@H]1OC(=O)N2c3ccc(N4CCCCC4=O)cc3S(=O)(=O)C[C@@H]12)c1ccc(Cl)s1 | 
42 | 46.6 | O=C(NC[C@@H]1OC(=O)N2c3ccc(N4CC[C@H](F)CC4=O)cc3OC[C@@H]12)c1ccc(Cl)s1 | 
43 | 45.2 | O=C(NC[C@@H]1OC(=O)N2c3ccc(N4CCOCC4=O)cc3SC[C@@H]12)c1ccc(Cl)cc1 | 
44 | 40.6 | O=C(NC[C@@H]1OC(=O)N2c3ccc(N4CC[C@@H](F)CC4=O)cc3OC[C@@H]12)c1ccc(Cl)s1 | 
45 | 32.1 | O=C(NC[C@@H]1OC(=O)N2c3ccc(N4CCOCC4=O)cc3OC[C@@H]12)Nc1ccc(Cl)cc1 | 
46 | 20.9 | CS(=O)(=O)c1ccccc1-c1ccc2c(c1)SC[C@H]1[C@H](CNC(=O)c3ccc(Cl)s3)OC(=O)N21 | 
47 | 15.2 | O=C(NC[C@@H]1OC(=O)N2c3ccc(N4CCCCC4=O)cc3NC[C@@H]12)c1ccc(Cl)s1 | 
48 | 6.59 | O=C(NC[C@@H]1OC(=O)N2c3ccc(N4CCCCC4=O)cc3CC[C@@H]12)c1ccc(Cl)s1 | 
